In brackets after ≈: the same amount, converted by molar mass.
Key:
Type in all cases: functional
Klebsiella pneumoniae [1] = test: Antimicrobial activity against OmpK35-deficient Carbapenem-resistant Klebsiella pneumoniae isolate ART2008226 expressing KPC beta lactamase by broth microdilution method
Klebsiella pneumoniae [2] = test: Antimicrobial activity against OmpK35-deficient Carbapenem-resistant Klebsiella pneumoniae isolate ART2008142 expressing KPC beta lactamase by broth microdilution method
Klebsiella pneumoniae [3] = test: Antimicrobial activity against Carbapenem-resistant Klebsiella pneumoniae isolate AIS081058 expressing KPC beta lactamase by broth microdilution method
Klebsiella pneumoniae [4] = test: Antimicrobial activity against OmpK35-deficient Carbapenem-resistant Klebsiella pneumoniae isolate AIS070654 expressing KPC beta lactamase by broth microdilution method
Klebsiella pneumoniae [5] = test: Antimicrobial activity against OmpK35-deficient Carbapenem-resistant Klebsiella pneumoniae isolate AIS081072 expressing KPC beta lactamase by broth microdilution method
Klebsiella pneumoniae [6] = test: Antimicrobial activity against Carbapenem-resistant Klebsiella pneumoniae isolate AIS080884 expressing KPC beta lactamase by broth microdilution method
Klebsiella pneumoniae [7] = test: Antimicrobial activity against OmpK35-deficient Carbapenem-resistant Klebsiella pneumoniae isolate ART2008140 expressing KPC beta lactamase by broth microdilution method
Klebsiella pneumoniae [8] = test: Antimicrobial activity against OmpK35-deficient Carbapenem-resistant Klebsiella pneumoniae isolate AIS070446 expressing KPC beta lactamase by broth microdilution method
Summary of the method: (§1)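 The clinical K. pneumoniae isolates had been referred to CDC for susceptibility testing. bla_KPC was confirmed by PCR and subtyped by bidirectional sequencing of a 1,011-bp amplicon. Isolates were typed by PFGE of XbaI-digested DNA.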

Klebsiella pneumoniae [9] = test: Antimicrobial activity against Carbapenem-resistant Klebsiella pneumoniae isolate HIP10924 expressing KPC beta lactamase by broth microdilution method
Klebsiella pneumoniae [10] = test: Antimicrobial activity against Carbapenem-resistant Klebsiella pneumoniae isolate ART2008028 expressing KPC beta lactamase by broth microdilution method
Klebsiella pneumoniae [11] = test: Antimicrobial activity against OmpK35-deficient Carbapenem-resistant Klebsiella pneumoniae isolate ART2008137 expressing KPC beta lactamase by broth microdilution method; summary of the method: as §1
Klebsiella pneumoniae [12] = test: Antimicrobial activity against OmpK35-deficient Carbapenem-resistant Klebsiella pneumoniae isolate HIP14474 expressing KPC beta lactamase by broth microdilution method
Klebsiella pneumoniae [13] = test: Antimicrobial activity against OmpK35-deficient Carbapenem-resistant Klebsiella pneumoniae isolate ART2008136 expressing KPC beta lactamase by broth microdilution method; summary of the method: as §1
Klebsiella pneumoniae [14] = test: Antimicrobial activity against OmpK35-deficient Carbapenem-resistant Klebsiella pneumoniae isolate ART2008022 expressing KPC beta lactamase by broth microdilution method
Klebsiella pneumoniae [15] = test: Antimicrobial activity against OmpK35-deficient Carbapenem-resistant Klebsiella pneumoniae isolate ART2008139 expressing KPC beta lactamase by broth microdilution method
Klebsiella pneumoniae [16] = test: Antimicrobial activity against OmpK35-deficient Carbapenem-resistant Klebsiella pneumoniae isolate ART2008143 expressing KPC beta lactamase by broth microdilution method
Klebsiella pneumoniae [17] = test: Antimicrobial activity against OmpK35-deficient Carbapenem-resistant Klebsiella pneumoniae isolate AIS080949 expressing KPC beta lactamase by broth microdilution method
Klebsiella pneumoniae [18] = test: Antimicrobial activity against OmpK35-deficient Carbapenem-resistant Klebsiella pneumoniae isolate HIP14358 expressing KPC beta lactamase by broth microdilution method
Klebsiella pneumoniae [19] = test: Antimicrobial activity against OmpK35-deficient Carbapenem-resistant Klebsiella pneumoniae isolate AIS080792 expressing KPC beta lactamase by broth microdilution method
Klebsiella pneumoniae [20] = test: Antimicrobial activity against OmpK35-deficient Carbapenem-resistant Klebsiella pneumoniae isolate ART2008138 expressing KPC beta lactamase by broth microdilution method
Klebsiella pneumoniae [21] = test: Antimicrobial activity against Carbapenem-resistant Klebsiella pneumoniae isolate ART2008024 expressing KPC beta lactamase by broth microdilution method
Klebsiella pneumoniae [22] = test: Antimicrobial activity against OmpK35-deficient Carbapenem-resistant Klebsiella pneumoniae isolate ART2008026 expressing KPC beta lactamase by broth microdilution method
Klebsiella pneumoniae [23] = test: Antimicrobial activity against OmpK35-deficient Carbapenem-resistant Klebsiella pneumoniae isolate AIS081042 expressing KPC beta lactamase by broth microdilution method
Klebsiella pneumoniae [24] = test: Antimicrobial activity against OmpK35-deficient Carbapenem-resistant Klebsiella pneumoniae isolate AIS080571 expressing KPC beta lactamase by broth microdilution method
Klebsiella pneumoniae [25] = test: Antimicrobial activity against OmpK35,OmpK36-deficient Carbapenem-resistant Klebsiella pneumoniae isolate ART2008141 expressing KPC beta lactamase by broth microdilution method
Klebsiella pneumoniae [26] = test: Antimicrobial activity against OmpK35,OmpK36-deficient Carbapenem-resistant Klebsiella pneumoniae isolate ART2008135 expressing KPC beta lactamase by broth microdilution method
Klebsiella pneumoniae [27] = test: Antimicrobial activity against OmpK35,OmpK36-deficient Carbapenem-resistant Klebsiella pneumoniae isolate ART2008027 expressing KPC beta lactamase by broth microdilution method

Row | Compound | MIC (Klebsiella pneumoniae [1]) [µg/mL] | MIC (Klebsiella pneumoniae [2]) [µg/mL] | MIC (Klebsiella pneumoniae [3]) [µg/mL] | MIC (Klebsiella pneumoniae [4]) [µg/mL] | MIC (Klebsiella pneumoniae [5]) [µg/mL] | MIC (Klebsiella pneumoniae [7]) [µg/mL] | MIC (Klebsiella pneumoniae [8]) [µg/mL] | MIC (Klebsiella pneumoniae [9]) [µg/mL] | MIC (Klebsiella pneumoniae [10]) [µg/mL] | MIC (Klebsiella pneumoniae [11]) [µg/mL] | MIC (Klebsiella pneumoniae [12]) [µg/mL] | MIC (Klebsiella pneumoniae [13]) [µg/mL] | MIC (Klebsiella pneumoniae [19]) [µg/mL] | MIC (Klebsiella pneumoniae [20]) [µg/mL] | MIC (Klebsiella pneumoniae [21]) [µg/mL] | MIC (Klebsiella pneumoniae [22]) [µg/mL] | MIC (Klebsiella pneumoniae [23]) [µg/mL] | MIC (Klebsiella pneumoniae [24]) [µg/mL] | MIC (Klebsiella pneumoniae [25]) [µg/mL] | MIC (Klebsiella pneumoniae [26]) [µg/mL] | also measured
1 | C[C@@H](O)[C@H]1C(=O)N2C(C(=O)O)=C(SCCNC=N)C[C@H]12 [IMIPENEM ANHYDROUS] | < 1 | < 1 | 1 (≈ 3.34 µM) | 4 (≈ 13.4 µM) | 2 (≈ 6.68 µM) | 4 (≈ 13.4 µM) | 4 (≈ 13.4 µM) | 4 (≈ 13.4 µM) | 4 (≈ 13.4 µM) | 4 (≈ 13.4 µM) | 8 (≈ 26.7 µM) | 8 (≈ 26.7 µM) | 32 (≈ 107 µM) | 32 (≈ 107 µM) | 32 (≈ 107 µM) | 64 (≈ 214 µM) | 64 (≈ 214 µM) | 128 (≈ 428 µM) | 256 (≈ 855 µM) | 512 (≈ 1710 µM) | MIC (Klebsiella pneumoniae [6]): 2 µg/mL (≈ 6.68 µM); MIC (Klebsiella pneumoniae [14]): 8 µg/mL (≈ 26.7 µM); MIC (Klebsiella pneumoniae [15]): 32 µg/mL (≈ 107 µM); MIC (Klebsiella pneumoniae [16]): 8 µg/mL (≈ 26.7 µM); MIC (Klebsiella pneumoniae [17]): 32 µg/mL (≈ 107 µM); MIC (Klebsiella pneumoniae [18]): 32 µg/mL (≈ 107 µM); MIC (Klebsiella pneumoniae [27]): 512 µg/mL (≈ 1710 µM)
2 | C[C@@H](O)[C@H]1C(=O)N2C(C(=O)O)=C(S[C@@H]3CN[C@H](C(=O)Nc4cccc(C(=O)O)c4)C3)[C@H](C)[C@H]12 | < 0.5 | 8 (≈ 16.8 µM) | 2 (≈ 4.21 µM) | 2 (≈ 4.21 µM) | 8 (≈ 16.8 µM) | 8 (≈ 16.8 µM) | 4 (≈ 8.41 µM) | 4 (≈ 8.41 µM) | 8 (≈ 16.8 µM) | 16 (≈ 33.6 µM) | 16 (≈ 33.6 µM) | 16 (≈ 33.6 µM) | 64 (≈ 135 µM) | 128 (≈ 269 µM) | 128 (≈ 269 µM) | 256 (≈ 538 µM) | 256 (≈ 538 µM) | 256 (≈ 538 µM) | 256 (≈ 538 µM) | 1020 (≈ 2150 µM) | MIC (Klebsiella pneumoniae [6]): 8 µg/mL (≈ 16.8 µM); MIC (Klebsiella pneumoniae [14]): 32 µg/mL (≈ 67.3 µM); MIC (Klebsiella pneumoniae [15]): 16 µg/mL (≈ 33.6 µM); MIC (Klebsiella pneumoniae [16]): 64 µg/mL (≈ 135 µM); MIC (Klebsiella pneumoniae [17]): 64 µg/mL (≈ 135 µM); MIC (Klebsiella pneumoniae [18]): 64 µg/mL (≈ 135 µM); MIC (Klebsiella pneumoniae [27]): 1020 µg/mL (≈ 2150 µM)
3 | C[C@@H](O)[C@H]1C(=O)N2C(C(=O)O)=C(S[C@@H]3CN[C@H](C(=O)N(C)C)C3)[C@H](C)[C@H]12 [MEROPENEM] | < 0.25 | 4 (≈ 10.4 µM) | 4 (≈ 10.4 µM) | 1 (≈ 2.61 µM) | 2 (≈ 5.22 µM) | 2 (≈ 5.22 µM) | 4 (≈ 10.4 µM) | 4 (≈ 10.4 µM) | 8 (≈ 20.9 µM) | 8 (≈ 20.9 µM) | 8 (≈ 20.9 µM) | 8 (≈ 20.9 µM) | 32 (≈ 83.4 µM) | 32 (≈ 83.4 µM) | 64 (≈ 167 µM) | 64 (≈ 167 µM) | 128 (≈ 334 µM) | 128 (≈ 334 µM) | 256 (≈ 668 µM) | 256 (≈ 668 µM) | MIC (Klebsiella pneumoniae [27]): 512 µg/mL (≈ 1340 µM)
